Measurements: ChEMBL document CHEMBL3259717, “Synthetic calanolides with bactericidal activity against replicating and nonreplicating Mycobacterium tuberculosis” (J Med Chem, 2014)
In brackets after ≈: the same amount, converted by molar mass.

Assays:
[1] = test system: Mycobacterium tuberculosis; experiment: Antibacterial activity against replicating form of Mycobacterium tuberculosis MC2 6220 assessed as growth inhibition after 7 days by high-throughput screening assay; format: functional; conditions: MC2 6220, 168 h
How it was run: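 Attenuated Mtb mc26220 ΔpanCDΔlysA in 7H9 with glycerol, tyloxapol, OADC, casein amino acids, 240 μg/mL L-lysine, 24 μg/mL pantothenate. Mid-log cells diluted to OD580 0.01 in 384-well plates, compound in DMSO, 7 days at 37 °C, 20% O2, 5% CO2. OD580 read; MIC90 = 90% growth inhibition vs DMSO.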

[2] = test system: Mycobacterium tuberculosis; experiment: Antibacterial activity against non-replicating form of Mycobacterium tuberculosis MC2 6220 assessed as growth inhibition after 3 days by high-throughput screening assay; format: functional; conditions: MC2 6220, 72 h
How it was run: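 Log-phase mc26220 washed in PBS/tyloxapol, resuspended in Sauton's-based NR medium (butyrate, 0.5 mM NaNO2, pH 5.0) at OD580 0.1. Compound exposure 3 days at 37 °C, 1% O2, 5% CO2. Then R medium added (5-fold dilution), 7 days outgrowth at 20% O2. OD580 read; MIC90 = 90% inhibition vs DMSO.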

[3] = Cytotoxicity against human HepG2 cells assessed as decrease in ATP signal after 2 days by CellTiter-Glo assay; format: cell-based; conditions: read-out: LD50
How it was run: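 HepG2 in DMEM with 10% FBS, pyruvate, glutamine, HEPES and nonessential amino acids, seeded 3000 cells/well in 384-well plates. Compound for 2 days at 1% final DMSO. ATP read by CellTiter-Glo luminescence. LD50 = 50% drop in ATP signal vs DMSO. SI = LD50/MIC90 against replicating Mtb.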

Structure (SMILES) | MIC90 [1] [µg/mL] | MIC90 [2] [µg/mL] | CC50 at 48 h [3] [µg/mL]
CCCc1cc(=O)oc2c(C(=O)CC)c(N3CCN(c4ccncc4)CC3)c3c(c12)OC(C)(C)C=C3 | > 24 | > 24 | 
CCCc1cc(=O)oc2c3c(cc(OCCOC(=O)c4cnccn4)c12)O[C@H]([N+](=O)[O-])[C@H]3O (racemic) | < 1 | < 1 | < 1
CCCc1cc(=O)oc2cc(OCCN3CCOCC3)c3c(c12)OC(C)(C)C=C3 | 20 (≈ 50.1 µM) | > 20 | 20 (≈ 50.1 µM)
CCCc1cc(=O)oc2cc(OCCCO)c3c(c12)OC(C)(C)C=C3 | > 17 | > 17 | 
CCCc1cc(=O)oc2cc(OC(C)C)c3c(c12)OC(C)(C)C=C3 | > 16 | > 16 | > 16
CCCc1cc(=O)oc2cc(NC(=O)Nc3ccc(F)cc3)c3c(c12)OC(C)(C)C=C3 | > 21 | > 21 | 
CCCc1cc(=O)oc2c(C(=O)N3CCOCC3)c(O)c3c(c12)OC(C)(C)C=C3 | > 20 | > 20 | > 20
CCCc1cc(=O)oc2c(C(=O)CC)c(N3CCOCC3)c3c(c12)OC(C)(C)C=C3 | > 21 | > 21 | 
CCCc1cc(=O)oc2cc(N3CCN(C(=O)Nc4ccc(OC(F)(F)F)cc4)CC3)c3c(c12)OC(C)(C)C=C3 | > 28 | > 28 | > 28
CCCc1cc(=O)oc2c(C(=O)O)c(O)c3c(c12)OC(C)(C)C=C3 | > 17 | > 17 | > 17
CCCc1cc(=O)oc2c3c(cc(OCCO)c12)O[C@H]([N+](=O)[O-])[C@H]3O (racemic) | < 1 | < 1 | < 1
Cc1cc(=O)oc2cc(-c3ccc([N+](=O)[O-])o3)c3c(c12)OC(C)(C)C=C3 | > 18 | > 18 | > 18
CCCc1cc(=O)oc2cc(OC(C)=O)c3c(c12)OC(C)(C)C=C3 | > 16 | > 16 | 
CCCC1CC(=O)Oc2c1c1c(c3oc([N+](=O)[O-])cc23)C=CC(C)(C)O1 (stereo not given) | > 18 | > 18 | 
CCCc1cc(=O)oc2cc(NC(C)=O)c3c(c12)OC(C)(C)C=C3 | > 16 | > 16 | 
CCCc1cc(=O)oc2c(C(=O)CC)c(N(C)C)c3c(c12)OC(C)(C)C=C3 | > 18 | > 18 | 
CCCc1cc(=O)oc2cc(OC)c3c(c12)OC(C)(C)C=C3 | > 15 | > 15 | 
CCCc1cc(=O)oc2cc(OC3CCN(C(=O)Nc4ccc(F)cc4)CC3)c3c(c12)OC(C)(C)C=C3 | > 24 | > 24 | 
CCCc1cc(=O)oc2cc(C#Cc3ccc(F)cc3)c3c(c12)OC(C)(C)C=C3 | > 19 | > 19 | > 19
CCCc1cc(=O)oc2cc(C#Cc3ccc(OC)cc3)c3c(c12)OC(C)(C)C=C3 | > 20 | > 20 | > 20
CCCc1cc(=O)oc2cc(N3CCN(C(=O)Nc4ccc(C#N)cc4)CC3)c3c(c12)OC(C)(C)C=C3 | > 25 | > 25 | > 25
CCCc1cc(=O)oc2cc(NC(=O)c3cnccn3)c3c(c12)OC(C)(C)C=C3 | > 20 | > 20 | 

Structure (SMILES) | MIC90 [1] [µg/mL] | MIC90 [2] [µg/mL] | CC50 at 48 h [3] [µg/mL]
Cc1c(Cc2ccccc2)c(=O)oc2c1c1c(c3oc([N+](=O)[O-])cc32)C=CC(C)(C)O1 | 2 (≈ 4.79 µM) | > 21 | 
CCCc1cc(=O)oc2c1c(OCCN1CCOCC1)cc1oc([N+](=O)[O-])c(CO)c12 | 100 (≈ 231 µM) | 100 (≈ 231 µM) | 
CCCc1cc(=O)oc2cc(OC3CCN(C(=O)NCc4ccccc4)CC3)c3c(c12)OC(C)(C)C=C3 | > 25 | > 25 | > 25
CCCc1cc(=O)oc2cc(NC(=O)Nc3cccc4ccccc34)c3c(c12)OC(C)(C)C=C3 | > 23 | > 23 | 
CCCc1cc(=O)oc2cc(NCc3ccccc3)c3c(c12)OC(C)(C)C=C3 | 19 (≈ 50.6 µM) | > 19 | 
CCCc1cc(=O)oc2cc(N3CCN(C(=O)Nc4ccc(OC)cc4)CC3)c3c(c12)OC(C)(C)C=C3 | > 25 | > 25 | > 25
CCCc1cc(=O)oc2cc(NCc3cccc(F)c3)c3c(c12)OC(C)(C)C=C3 | > 20 | > 20 | 
CCCc1cc(=O)oc2cc(OCc3ccccc3)c3c(c12)OC(C)(C)C=C3 | > 19 | > 19 | 
CCCc1cc(=O)oc2cc(N3CCN(C(=O)Nc4ccccc4Oc4ccccc4)CC3)c3c(c12)OC(C)(C)C=C3 | > 28 | > 28 | > 28
CCCc1c(F)c(=O)oc2c1c1c(c3oc([N+](=O)[O-])cc32)C=CC(C)(C)O1 | 19 (≈ 50.9 µM) | 19 (≈ 50.9 µM) | 
CCCc1cc(=O)oc2cc(OC3CCCC3)c3c(c12)OC(C)(C)C=C3 | > 23 | > 23 | > 23
CCCc1cc(=O)oc2c(C(=O)CC)c(N3CCN(Cc4ccc(F)cc4)CC3)c3c(c12)OC(C)(C)C=C3 | > 26 | 26 (≈ 50.1 µM) | 
CCCc1cc(=O)oc2c1c1c(c3occc32)C=CC(C)(C)O1 | > 100 | > 100 | 
CCCc1cc(=O)oc2cc(C#CCO)c3c(c12)OC(C)(C)C=C3 | > 16 | > 16 | > 16
CCCc1cc(=O)oc2c3c(c4c(c12)OC(C)(C)C=C4)OC(OC(C)=O)C3=O (stereo not given) | > 100 | 6 (≈ 15.6 µM) | 
CCCc1cc(=O)oc2c(C(=O)CC)c(N3CCSCC3)c3c(c12)OC(C)(C)C=C3 | > 21 | > 21 | 
CCCc1cc(=O)oc2c3c(cc(OCCN4CCOCC4)c12)O[C@H]([N+](=O)[O-])[C@H]3C (racemic) | > 21 | > 21 | > 21
CCCc1cc(=O)oc2cc(C#Cc3ccc(C)cc3)c3c(c12)OC(C)(C)C=C3 | > 19 | > 19 | > 19
CC1(C)C=Cc2c(c3c4c(c(=O)oc3c3cc([N+](=O)[O-])oc23)CCCC4)O1 | < 0.2 | 2 (≈ 5.44 µM) | 
CCCc1cc(=O)oc2cc(N3CCN(C(=O)NC4CCCCC4)CC3)c3c(c12)OC(C)(C)C=C3 | > 24 | > 24 | > 24
CCCc1cc(=O)oc2cc(NCc3ccc(F)cc3)c3c(c12)OC(C)(C)C=C3 | > 20 | > 20 | 
CCCc1cc(=O)oc2cc(OC3CCCCC3)c3c(c12)OC(C)(C)C=C3 | > 18 | > 18 | > 18

Structure (SMILES) | MIC90 [1] [µg/mL] | MIC90 [2] [µg/mL] | CC50 at 48 h [3] [µg/mL]
CCCc1cc(=O)oc2cc(N3CCN(C(=O)Nc4ccc(F)cc4)CC3)c3c(c12)OC(C)(C)C=C3 | > 25 | > 25 | > 25
Cc1cc(=O)oc2cc(NC(=O)c3ccc([N+](=O)[O-])o3)c3c(c12)OC(C)(C)C=C3 | > 20 | > 20 | 
CCCc1cc(=O)oc2cc(N3CCN(C(=O)Nc4ccc(C(C)C)cc4)CC3)c3c(c12)OC(C)(C)C=C3 | > 26 | > 26 | > 26
CCCc1cc(=O)oc2cc(OC(=O)c3ccccc3)c3c(c12)OC(C)(C)C=C3 | > 20 | > 20 | 
CCCc1cc(=O)oc2cc(NC(=O)c3ccccc3)c3c(c12)OC(C)(C)C=C3 | > 19 | > 19 | 
CCCc1cc(=O)oc2cc(OCCc3cccs3)c3c(c12)OC(C)(C)C=C3 | > 20 | > 20 | 
CCCc1cc(=O)oc2c3c(c4c(c12)OC(C)(C)C=C4)OC(O)C3=O (stereo not given) | > 17 | 17 (≈ 49.7 µM) | 
CCCc1cc(=O)oc2cc(OCC(=O)NCCc3ccccc3)c3c(c12)OC(C)(C)C=C3 | > 22 | > 22 | 
CCCc1cc(=O)oc2c1c(O)cc1oc([N+](=O)[O-])cc12 | > 14 | > 14 | 
CCCc1cc(=O)oc2c3c(c4cc([N+](=O)[O-])oc4c12)OC(C)CC3=O (stereo not given) | > 50 | 6 (≈ 16.8 µM) | 
CCCc1cc(=O)oc2cc(N3CCSCC3)c3c(c12)OC(C)(C)C=C3 | > 19 | > 19 | 
CCCc1cc(=O)oc2c1c(-c1ccc(F)cc1)cc1oc([N+](=O)[O-])cc12 | 0.7 (≈ 1.91 µM) | 18 (≈ 49 µM) | 
CCCc1cc(=O)oc2c(C(=O)CC)c(N3CCN(c4ccc(OC)cc4)CC3)c3c(c12)OC(C)(C)C=C3 | > 26 | > 26 | 
CC1(C)C=Cc2c(c3c(-c4ccccc4)cc(=O)oc3c3cc([N+](=O)[O-])oc23)O1 | 2 (≈ 5.14 µM) | 19 (≈ 48.8 µM) | 
CCCc1cc(=O)oc2cc(Nc3ccccc3)c3c(c12)OC(C)(C)C=C3 | > 18 | > 18 | 
CCCc1cc(=O)oc2c3c(c4c(c12)OC(C)(C)C=C4)OC(C)(OC(C)=O)C3=O (stereo not given) | > 20 | > 20 | 
CCCc1cc(=O)oc2cc(N3CCC(O)CC3)c3c(c12)OC(C)(C)C=C3 | > 18 | > 18 | 
CCCc1cc(=O)oc2c(C(=O)CC)c(N3CCN(c4ccccn4)CC3)c3c(c12)OC(C)(C)C=C3 | > 24 | > 24 | 
CCCc1cc(=O)oc2cc(OCC3CC3)c3c(c12)OC(C)(C)C=C3 | > 17 | > 17 | 
CCCc1cc(=O)oc2cc(OC(=O)/C=C/c3ccccc3)c3c(c12)OC(C)(C)C=C3 | > 21 | > 21 | 
